Assay results as given in ChEMBL document CHEMBL1143612, “Combinatorial optimization of isatin-beta-thiosemicarbazones as anti-poxvirus agents” (J Med Chem, 2005).

Tested on: HFF
Assay: Effective concentration required to inhibit vaccinia virus plaque formation in human foreskin fibroblast (HFF) cells
Assay type: functional, cell-based

Row | SMILES | EC50
1 | NC(=S)/N=N/c1c(O)[nH]c2ccccc12 | 14 µM
2 | Nc1ccn(C[C@@H](CO)OCP(=O)(O)O)c(=O)n1.O.O [CIDOFOVIR] | 27 µM
3 | CN1C(=O)/C(=N\NC(N)=S)c2ccccc21 [METHISAZONE] | 3.3 µM

Tested on: HFF
Assay: Ratio of Effective concentration to inhibit cowpox virus plaque formation to that of half maximal cytotoxic concentration in human foreskin fibroblast (HFF) cells
Assay type: functional

Row | SMILES | SI
4 | NC(=S)/N=N/c1c(O)[nH]c2ccccc12 | >7.6
5 | Nc1ccn(C[C@@H](CO)OCP(=O)(O)O)c(=O)n1.O.O [CIDOFOVIR] | >8.3
6 | CN1C(=O)/C(=N\NC(N)=S)c2ccccc21 [METHISAZONE] | >31

Tested on: HFF
Assay: Ratio of Effective concentration to inhibit vaccinia virus plaque formation to that of half maximal cytotoxic concentration in human foreskin fibroblast (HFF) cells
Assay type: functional

Row | SMILES | SI
7 | NC(=S)/N=N/c1c(O)[nH]c2ccccc12 | >32
8 | Nc1ccn(C[C@@H](CO)OCP(=O)(O)O)c(=O)n1.O.O [CIDOFOVIR] | >12
9 | CN1C(=O)/C(=N\NC(N)=S)c2ccccc21 [METHISAZONE] | >129

Tested on: HFF
Assay: Half-maximal cytotoxic concentration in human foreskin fibroblast (HFF) cells
Assay type: functional
In short: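 Primary HFF cells seeded at 2.5 × 10^4/well in 96-well plates 24 h ahead. Exposed 7 d at 37 °C to drug in MEM/2% FBS, 1:5 serial dilutions, final 100 to 0.032 µg/mL.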

Row | SMILES | CC50
10 | NC(=S)/N=N/c1c(O)[nH]c2ccccc12 | > 454 µM
11 | Nc1ccn(C[C@@H](CO)OCP(=O)(O)O)c(=O)n1.O.O [CIDOFOVIR] | > 317 µM
12 | CN1C(=O)/C(=N\NC(N)=S)c2ccccc21 [METHISAZONE] | > 427 µM

Tested on: HFF
Assay: Effective concentration required to inhibit cowpox virus plaque formation in human foreskin fibroblast (HFF) cells
Assay type: functional, cell-based

Row | SMILES | EC50
13 | NC(=S)/N=N/c1c(O)[nH]c2ccccc12 | 60 µM
14 | Nc1ccn(C[C@@H](CO)OCP(=O)(O)O)c(=O)n1.O.O [CIDOFOVIR] | 38 µM
15 | CN1C(=O)/C(=N\NC(N)=S)c2ccccc21 [METHISAZONE] | 14 µM
